From ChEMBL document CHEMBL4425125, “Development of a Dual-Acting Antibacterial Agent (TNP-2092) for the Treatment of Persistent Bacterial Infections” (J Med Chem, 2016)
≈ marks a conversion by molar mass, not a printed value.

Tests used:
[1] = tested on: Staphylococcus epidermidis; assay: Antimicrobial activity against Staphylococcus epidermidis infected in rat central venous catheter infection model assessed as reduction in bacterial load; type: functional
Staphylococcus aureus [2] = assay: Antimicrobial activity against Staphylococcus aureus isogenic forms expressing gyrA S84L mutant by broth dilution method; type: functional
Summary of the method: (§1)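 MIC (μg/mL) on otherwise isogenic derivatives of S. aureus ATCC 29213 that carry the rifamycin-resistance allele rpoB H481Y and/or the quinolone-resistance alleles parC S80F and gyrA S84L. The wild-type parent is the reference strain. MICs were determined both by agar dilution and by broth dilution, tested side by side on the same panel.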

Staphylococcus aureus [3] = assay: Bactericidal activity against methicillin-sensitive Staphylococcus aureus 29213 infected in mouse macrophages assessed as induction of bacterial kill at 4 ug/ml in presence of 4 ug/ml rifampin after 24 hrs; type: functional
[4] = tested on: Staphylococcus epidermidis; assay: Antimicrobial activity against methicillin-resistant Staphylococcus epidermidis clinical isolates by broth dilution method; type: functional; details: Staphylococcus epidermidis
Staphylococcus aureus [5] = assay: Antimicrobial activity against Staphylococcus aureus isogenic forms expressing gyrA S84L and parC S80F mutant by broth dilution method; type: functional; summary of the method: as §1
Staphylococcus aureus [6] = assay: Antimicrobial activity against methicillin-resistant Staphylococcus aureus 67-0; type: functional
[7] = Plasma clearance in iv dosed rabbit; type: ADME, organism-based, Oryctolagus cuniculus
[8] = tested on: Staphylococcus epidermidis; assay: Antimicrobial activity against methicillin-sensitive Staphylococcus epidermidis clinical isolates by broth dilution method; type: functional
[9] = Inhibition of wild type Staphylococcus aureus RNA polymerase assessed as reduction in RNA product formation
Staphylococcus aureus [10] = assay: Antimicrobial activity against methicillin-sensitive Staphylococcus aureus clinical isolates by broth dilution method; type: functional
Staphylococcus aureus [11] = assay: Antimicrobial activity against Staphylococcus aureus isogenic forms expressing parC S80F mutant by agar dilution method; type: functional; summary of the method: as §1
[12] = Plasma clearance in iv dosed rat; type: ADME, organism-based
[13] = Volume of distribution in iv dosed dog; details: in vivo
Staphylococcus aureus [14] = assay: Antimicrobial activity against Staphylococcus aureus isogenic forms expressing rpoB H481Y and parC S80F mutant by broth dilution method; type: functional; summary of the method: as §1
Staphylococcus aureus [15] = assay: Antimicrobial activity against Staphylococcus aureus isogenic forms expressing gyrA S84L and parC S80F mutant by agar dilution method; type: functional; summary of the method: as §1
Staphylococcus aureus [16] = assay: […] activity against Staphylococcus aureus ATCC 29213 assessed as induction of bacterial kill at […] in presence of 1 ug/ml rifampin after 24 hrs
Staphylococcus aureus [17] = assay: Antimicrobial activity against methicillin-resistant Staphylococcus aureus clinical isolates by broth dilution method; type: functional
[18] = Half life in iv dosed dog plasma; type: ADME, organism-based, Canis lupus familiaris
Staphylococcus aureus [19] = assay: Antimicrobial activity against methicillin-sensitive Staphylococcus aureus infected in mouse skin abscess model; type: functional
Staphylococcus aureus [20] = assay: Antimicrobial activity against Staphylococcus aureus isogenic forms expressing rpoB H481Y and parC S80F mutant by agar dilution method; type: functional; summary of the method: as §1
Streptococcus pneumoniae = assay: Antimicrobial activity against Streptococcus pneumoniae clinical isolates by broth dilution method; type: functional
Staphylococcus aureus [21] = assay: Antimicrobial activity against Staphylococcus aureus isogenic forms expressing rpoB H481Y and gyrA S84L mutant by broth dilution method; type: functional; summary of the method: as §1
Staphylococcus aureus [22] = assay: Antimicrobial activity against wild type Staphylococcus aureus by broth dilution method; type: functional; summary of the method: as §1
Staphylococcus aureus [23] = assay: Antimicrobial activity against Staphylococcus aureus isogenic forms expressing rpoB H481Y mutant by broth dilution method; type: functional; summary of the method: as §1
[24] = Half life in iv dosed mouse plasma; type: ADME, organism-based
[25] = Volume of distribution in iv dosed dog; details: in vivo; remark: listed apart in the source
[26] = Plasma clearance in iv dosed dog; type: ADME, organism-based, Canis lupus familiaris
[27] = Inhibition of RIF-resistant Staphylococcus aureus RNA polymerase RpoB H481Y mutant assessed as reduction in RNA product formation
[28] = tested on: Staphylococcus epidermidis; assay: Antimicrobial activity against Staphylococcus epidermidis infected in mouse skin abscess model; type: functional
Staphylococcus aureus [29] = assay: Antimicrobial activity against methicillin-sensitive Staphylococcus aureus infected in rat central venous catheter infection model assessed as reduction in bacterial load; type: functional
Streptococcus agalactiae = assay: Antimicrobial activity against Streptococcus agalactiae clinical isolates by broth dilution method; type: functional
[30] = biological target: DNA gyrase (Staphylococcus aureus) (UniProt P0A0K8+P20831)
Staphylococcus aureus [31] = assay: Antimicrobial activity against wild type Staphylococcus aureus by agar dilution method; type: functional; summary of the method: as §1
Staphylococcus aureus [32] = tested on: Staphylococcus aureus
Staphylococcus aureus [33] = assay: Antimicrobial activity against Staphylococcus aureus isogenic forms expressing rpoB H481Y/gyrA S84L/parC S80F mutant by agar dilution method; type: functional; summary of the method: as §1
Staphylococcus aureus [34] = assay: Antimicrobial activity against Staphylococcus aureus ATCC 29213 assessed as mutation preventive concentration
Staphylococcus aureus [35] = assay: Antimicrobial activity against Staphylococcus aureus isogenic forms expressing rpoB H481Y/gyrA S84L/parC S80F mutant by broth dilution method; type: functional; summary of the method: as §1
Streptococcus pyogenes [36] = assay: Antimicrobial activity against Streptococcus pyogenes infected in mouse skin abscess model; type: functional
Staphylococcus aureus [37] = assay: Antimicrobial activity against Staphylococcus aureus infected in rat […] model assessed as reduction in bacterial load in granuloma pouch fluid at 5 to 25 mg/kg, iv administered as single dose; type: functional
Staphylococcus aureus [38] = assay: Antimicrobial activity against Staphylococcus aureus isogenic forms expressing gyrA S84L mutant by agar dilution method; type: functional; summary of the method: as §1
Staphylococcus aureus [39] = assay: Antimicrobial activity against Staphylococcus aureus isogenic forms expressing rpoB H481Y and gyrA S84L mutant by agar dilution method; type: functional; summary of the method: as §1
Streptococcus pyogenes [40] = assay: Antimicrobial activity against Streptococcus pyogenes infected in rat central venous catheter infection model assessed as reduction in bacterial load; type: functional
Streptococcus pyogenes [41] = assay: Antimicrobial activity against Streptococcus pyogenes clinical isolates by broth dilution method; type: functional
Staphylococcus aureus [42] = assay: Antimicrobial activity against Staphylococcus aureus isogenic forms expressing parC S80F mutant by broth dilution method; type: functional; summary of the method: as §1
Staphylococcus aureus [43] = assay: Bactericidal activity against methicillin-resistant Staphylococcus aureus 67-0; type: functional
[44] = biological target: Topoisomerase IV (Staphylococcus aureus) (UniProt P0C1U9+P0C1S7)
[45] = biological target: DNA topoisomerase 2-alpha (Homo sapiens) (UniProt P11388)
Staphylococcus aureus [46] = assay: Antimicrobial activity against Staphylococcus aureus isogenic forms expressing rpoB H481Y mutant by agar dilution method; type: functional; summary of the method: as §1
[47] = Half life in iv dosed rabbit plasma; type: ADME, organism-based, Oryctolagus cuniculus
[48] = Half life in iv dosed rat plasma; type: ADME, organism-based
Staphylococcus aureus [49] = assay: Antimicrobial activity against Staphylococcus aureus isogenic forms expressing gyrA S84L mutant; type: functional
Staphylococcus aureus [50] = assay: Antimicrobial activity against Staphylococcus aureus isogenic forms expressing rpoB H481Y and parC S80F mutant; type: functional; summary of the method: as §1
Staphylococcus aureus [51] = assay: Antimicrobial activity against Staphylococcus aureus isogenic forms expressing rpoB H481Y and gyrA S84L mutant; type: functional
Staphylococcus aureus [52] = assay: Antimicrobial activity against Staphylococcus aureus isogenic forms expressing rpoB H481Y/gyrA S84L/parC S80F mutant; type: functional; summary of the method: as §1
Staphylococcus aureus [53] = assay: Antimicrobial activity against wild type Staphylococcus aureus; type: functional
Staphylococcus aureus [54] = assay: Antimicrobial activity against Staphylococcus aureus isogenic forms expressing gyrA S84L and parC S80F mutant; type: functional; summary of the method: as §1
Staphylococcus aureus [55] = assay: Antimicrobial activity against Staphylococcus aureus isogenic forms expressing rpoB H481Y mutant; type: functional
Staphylococcus aureus [56] = assay: Antimicrobial activity against Staphylococcus aureus isogenic forms expressing parC S80F mutant; type: functional; summary of the method: as §1

CO[C@H]1/C=C/O[C@@]2(C)Oc3c(C)c(O)c4c(O)c(c(/C=N/N5CCC(N(C)C6([C@@H]7CCN(c8c(F)cn9c(=O)c(C(=O)O)cc(C%10CC%10)c9c8C)C7)CC6)CC5)c(O)c4c3C2=O)NC(=O)/C(C)=C\C=C\[C@H](C)[C@H](O)[C@@H](C)[C@@H](O)[C@@H](C)[C@H](OC(C)=O)[C@@H]1C
Activity [1]: >3.1 log10CFU
MIC (Staphylococcus aureus [2]): 0.015 µg/mL (≈ 0.0124 µM)
Activity (Staphylococcus aureus [3]): >99.9%
MIC50 [4]: 0.008 µg/mL (≈ 0.00664 µM)
MIC90 [4]: 0.5 µg/mL (≈ 0.415 µM)
MIC (Staphylococcus aureus [5]): 0.015 µg/mL (≈ 0.0124 µM)
MIC (Staphylococcus aureus [6]): 0.008 µg/mL (≈ 0.00664 µM)
clearance [7]: 1.17 to 6 mL/min/kg
MIC50 [8]: ≤ 0.008 µg/mL
MIC90 [8]: 0.008 µg/mL (≈ 0.00664 µM)
IC50 [9]: 34 nM
MIC50 (Staphylococcus aureus [10]): 0.008 µg/mL (≈ 0.00664 µM)
MIC90 (Staphylococcus aureus [10]): 0.015 µg/mL (≈ 0.0124 µM)
MIC (Staphylococcus aureus [11]): 0.008 µg/mL (≈ 0.00664 µM)
clearance [12]: 1.17 to 6 mL/min/kg
Vd [13]: 0.09 to 0.17 L/kg
MIC (Staphylococcus aureus [14]): 0.25 µg/mL (≈ 0.207 µM)
MIC (Staphylococcus aureus [15]): 0.008 µg/mL (≈ 0.00664 µM)
Activity (Staphylococcus aureus [16]): >=99.9%
MIC50 (Staphylococcus aureus [17]): 0.015 µg/mL (≈ 0.0124 µM)
MIC90 (Staphylococcus aureus [17]): 0.015 µg/mL (≈ 0.0124 µM)
half-life [18]: 1.6 to 11.7 h
ED50 (Staphylococcus aureus [19]): 1.4 to 3.8 mg/kg
MIC (Staphylococcus aureus [20]): 0.06 µg/mL (≈ 0.0498 µM)
MIC (Streptococcus pneumoniae): 0.06 to 0.25 µg/mL (≈ 0.0498 to 0.207 µM)
MIC50 (Streptococcus pneumoniae): 0.12 µg/mL (≈ 0.0996 µM)
MIC90 (Streptococcus pneumoniae): 0.12 µg/mL (≈ 0.0996 µM)
MIC (Staphylococcus aureus [21]): 0.5 µg/mL (≈ 0.415 µM)
MIC (Staphylococcus aureus [22]): 0.015 µg/mL (≈ 0.0124 µM)
MIC (Staphylococcus aureus [23]): 0.12 µg/mL (≈ 0.0996 µM)
half-life [24]: 0.4 to 4.1 h
Vd [25]: 0.09 to 0.17 L/kg
clearance [26]: 0.167 to 1.33 mL/min/kg
IC50 [27]: > 25000 nM
ED50 [28]: 4.8 to 10.7 mg/kg
Activity (Staphylococcus aureus [29]): 2.8 - 3.4 log10CFU
MIC (Streptococcus agalactiae): 0.06 to 2 µg/mL (≈ 0.0498 to 1.66 µM)
MIC50 (Streptococcus agalactiae): 0.12 µg/mL (≈ 0.0996 µM)
MIC90 (Streptococcus agalactiae): 0.25 µg/mL (≈ 0.207 µM)
CC50 [30]: 1500 nM
MIC (Staphylococcus aureus [31]): 0.008 µg/mL (≈ 0.00664 µM)
CC50 (Staphylococcus aureus [32]): 2700 nM
MIC (Staphylococcus aureus [33]): 0.25 µg/mL (≈ 0.207 µM)
Activity (Staphylococcus aureus [34]): 0.12 µg/mL
MIC (Staphylococcus aureus [35]): 2 µg/mL (≈ 1.66 µM)
ED50 (Streptococcus pyogenes [36]): 4.8 to 10.7 mg/kg
Activity (Staphylococcus aureus [37]): 1 - 3.4 log10CFU
MIC (Staphylococcus aureus [38]): 0.008 µg/mL (≈ 0.00664 µM)
MIC (Staphylococcus aureus [39]): 0.12 µg/mL (≈ 0.0996 µM)
Activity (Streptococcus pyogenes [40]): >3.1 log10CFU
MIC (Streptococcus pyogenes [41]): 0.008 to 0.12 µg/mL (≈ 0.00664 to 0.0996 µM)
MIC50 (Streptococcus pyogenes [41]): 0.03 µg/mL (≈ 0.0249 µM)
MIC90 (Streptococcus pyogenes [41]): 0.12 µg/mL (≈ 0.0996 µM)
MIC (Staphylococcus aureus [42]): 0.015 µg/mL (≈ 0.0124 µM)
MBC (Staphylococcus aureus [43]): 0.5 µg/mL (≈ 0.415 µM)
CC50 [44]: 1700 nM
CC50 [45]: > 150000 nM
MIC (Staphylococcus aureus [46]): 0.06 µg/mL (≈ 0.0498 µM)
half-life [47]: 0.4 to 4.1 h
half-life [48]: 0.4 to 4.1 h

COc1c(N2CCNC(C)C2)c(F)cc2c(=O)c(C(=O)O)cn(C3CC3)c12 (configuration not stated) [GATIFLOXACIN]
MIC (Staphylococcus aureus [49]): 0.12 µg/mL (≈ 0.32 µM)
MIC (Staphylococcus aureus [50]): 0.25 µg/mL (≈ 0.666 µM)
MIC (Staphylococcus aureus [51]): 0.12 µg/mL (≈ 0.32 µM)
MIC (Staphylococcus aureus [52]): 8 µg/mL (≈ 21.3 µM)
CC50 [30]: 700 nM
CC50 (Staphylococcus aureus [32]): 13000 nM
MIC (Staphylococcus aureus [53]): 0.06 µg/mL (≈ 0.16 µM)
MIC (Staphylococcus aureus [54]): 8 µg/mL (≈ 21.3 µM)
CC50 [44]: 200 nM
CC50 [45]: > 150000 nM
MIC (Staphylococcus aureus [55]): 0.06 µg/mL (≈ 0.16 µM)
MIC (Staphylococcus aureus [56]): 0.25 µg/mL (≈ 0.666 µM)
